The results in this text go back to ChEMBL document CHEMBL1132966, “Conformationally constrained analogues of diacylglycerol (DAG). 16. How much structural complexity is necessary for recognition and high binding affinity to protein kinase C?” (J Med Chem, 2000).

The subject of one assay is C3H 10T1/2. The experiment in a line: Tested for inhibition of EGF(epidermal growth factor) to C3H10T1/2 cells. The format is functional. The following applies: Mus musculus, read-out: ED50 (the source's name). In a few lines:
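C3H10T1/2 cells were plated at 2.5×10^5/well in MEM with 10% FBS and grown 2 days at 37 °C, 5% CO2. Cells were pretreated 60 min at 37 °C with ligand in MEM/BSA/25 mM BES pH 7.2 (DMSO <0.1% final). Cells were lysed in NaOH and bound counts measured. Background was taken with 1 μg/well unlabeled EGF. Six concentrations were run in triplicate, and ID50 is the mean of three experiments.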

The target of assay [1] is T1, Protein kinase C alpha type (Homo sapiens, UniProt P17252). Kind of assay: Binding Affinity against protein kinase C alpha.
Assay [2] has as its target T1, Protein kinase C alpha type.
The test system of a further assay is K562. Kind of assay: Tested for growth inhibition against Leukemia K-562 cells. It is filed as functional. Conditions: Homo sapiens. In a few lines:
(§1)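 GI50 is interpolated from the NCI cell-panel screen. It is the concentration (M) at which percentage growth is inhibited by 50% in the named line.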

The subject of another assay is COLO 205. The experiment in a line: Tested for growth inhibition against COLO 205 cells. The format is functional. Conditions: Homo sapiens. In a few lines: as §1
The species entered for the next assay is Homo sapiens. Kind of assay: Tested for growth inhibition against Breast Hs 578.T. It is filed as functional. In a few lines:
as §1

In assay [3] the test system is Panel NCI-60 (60 carcinoma cell lines). Kind of assay: Tested for growth inhibition against MG-MID(full panel of cells). The format is functional. Conditions: Homo sapiens. Put shortly:
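MG-MID is the calculated mean of the GI50 concentrations (M) across the entire NCI cell panel. Each GI50 is the interpolated concentration (M) giving 50% growth inhibition.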

As to `CCCC(=O)O[C@@H]1[C@@H](C)[C@@]2(O)[C@@H](C=C(CO)C[C@]3(O)C(=O)C(C)=C[C@@H]23)[C@@H]2C(C)(C)[C@]12OC(=O)CCC`, the EC50 in the assay on C3H 10T1/2 was found to be 0.02 µM.

As a reminder, the Ki is a measure of affinity in units of concentration, obtained from inhibition or displacement. Molecule `CCCCCC(=O)OCC1(CO)C/C(=C\C=C(C(C)C)C(C)C)C(=O)O1` (centres undefined) came in with a Ki in assay [1] of 0.0084 µM.

As usually defined, the GI50 is the concentration giving 50% growth inhibition. Low readings indicate greater sensitivity of the cells, high ones lower sensitivity of the cells. `CC(C)C(C/C=C1\CC(CO)(COC(=O)CC(C(C)C)C(C)C)OC1=O)C(C)C` (centres undefined): the ED50 in assay [2] came out at 0.68 µM. In addition, the GI50 came out at 1.5 µM with K562, 1.6 µM with COLO 205 and 12 µM in the assay listed under Homo sapiens. Besides, the EC50 in the assay on C3H 10T1/2 was 0.14 µM.

As to `CCCC(=O)OCC1(CO)C/C(=C\CC(C(C)C)C(C)C)C(=O)O1` (centres undefined), the affinity in assay [1], expressed as Ki, was 0.054 µM.

Regarding `CCCCCCOC(=O)/C=C/[C@]1(CO)C/C(=C\CC(C(C)C)C(C)C)C(=O)O1`, the affinity in assay [1], expressed as Ki, was 0.0295 µM.

In assay [1], `CCCCCC(=O)OCC1(CO)C/C(=C/C=C(C(C)C)C(C)C)C(=O)O1` (centres undefined) gave a Ki of 0.012 µM.

On to `CC(=O)O[C@@]12C[C@@H](C)[C@@]3(O)[C@@H](C=C(CO)C[C@]4(O)C(=O)C(C)=C[C@@H]34)[C@@H]1C2(C)C` [PROSTRATIN], for which the GI50 in assay [3] came out at 7 µM; with COLO 205, 1.9 µM; in the assay filed under Homo sapiens it was 0.79 µM.

In assay [1], `CC(=O)OCC1(CO)C/C(=C/C=C(C(C)C)C(C)C)C(=O)O1` (centres undefined) displayed a Ki of 0.39 µM.

Molecule `CCCCCCOC(=O)/C=C/[C@]1(CO)C/C(=C/CC(C(C)C)C(C)C)C(=O)O1` came in with an ED50 in assay [2] of 0.95 µM. The EC50 in the assay on C3H 10T1/2 amounted to 0.14 µM. The affinity in assay [1] corresponds to a Ki of 0.0035 µM.

In assay [1], `C/C=C1/CC(CO)(COC(=O)CC(C(C)C)C(C)C)OC1=O` (centres undefined) yielded a Ki of 0.164 µM.

Consider `CCCC(=O)OCC1(CO)C/C(=C\C=C(C(C)C)C(C)C)C(=O)O1` (centres undefined), for which, in assay [1], the Ki was determined as 0.051 µM.

The molecule `CCCCCCCCC/C=C1\CC(CO)(COC(=O)CC(C(C)C)C(C)C)OC1=O` (centres undefined) yielded a Ki in assay [1] of 0.0095 µM.

`CCCC(=O)OCC1(CO)C/C(=C/C=C(C(C)C)C(C)C)C(=O)O1` (centres undefined): the affinity in assay [1] corresponds to a Ki of 0.068 µM.

Molecule `CCCCCCCCC/C=C1/CC(CO)(COC(=O)CC(C(C)C)C(C)C)OC1=O` (centres undefined) came in with an ED50 in assay [2] of 0.43 µM. The GI50 in assay [3] was 4.7 µM; in the assay on K562, 0.14 µM; in the assay with COLO 205, 0.071 µM; in the assay filed under Homo sapiens it was 0.058 µM. The EC50 with C3H 10T1/2 came out at 0.37 µM. For the same molecule, the affinity in assay [1] corresponds to a Ki of 0.013 µM.

Molecule `CCCCCCCCCC(=O)OCC1(CO)C/C(=C\CC(C(C)C)C(C)C)C(=O)O1` (centres undefined) displayed a Ki in assay [1] of 0.0066 µM.

Molecule `CC(C)C(C/C=C1/CC(CO)(COC(=O)CC(C(C)C)C(C)C)OC1=O)C(C)C` (centres undefined) yielded an ED50 in assay [2] of 0.55 µM. Also, the GI50 was found to be 3.2 µM in assay [3], 0.021 µM in the assay with K562, 0.025 µM in the assay on COLO 205 and 0.026 µM in the assay filed under Homo sapiens. In addition, in the assay on C3H 10T1/2, the EC50 amounted to 0.17 µM.

`C/C=C1\CC(CO)(COC(=O)CC(C(C)C)C(C)C)OC1=O` (centres undefined) had a Ki in assay [1] of 0.138 µM.

The molecule `CCCCCC(=O)OCC1(CO)C/C(=C/CC(C(C)C)C(C)C)C(=O)O1` (centres undefined) yielded an ED50 in assay [2] of 2.33 µM. In the assay with C3H 10T1/2, the EC50 was determined as 2.22 µM. In assay [1], this molecule gave an inhibition constant (Ki) of 0.0059 µM.

As to `CCC/C=C1\CC(CO)(COC(=O)CC(C(C)C)C(C)C)OC1=O` (centres undefined), the affinity in assay [1] corresponds to a Ki of 0.028 µM.

`CC(=O)OCC1(CO)C/C(=C/CC(C(C)C)C(C)C)C(=O)O1` (centres undefined): in assay [1], the Ki is 0.123 µM.

`CCCCC/C=C1\CC(CO)(COC(=O)CC(C(C)C)C(C)C)OC1=O` (centres undefined) displayed a Ki in assay [1] of 0.0055 µM.

In turn, `CC(=O)OCC1(CO)C/C(=C\CC(C(C)C)C(C)C)C(=O)O1` (centres undefined) had a Ki in assay [1] of 0.359 µM.

The molecule `CCCCCCCCCC(=O)OCC1(CO)C/C(=C/CC(C(C)C)C(C)C)C(=O)O1` (centres undefined) came in with an ED50 in assay [2] of 0.66 µM. Besides, the concentration for 50% growth inhibition (GI50) in assay [3] was found to be 44 µM; with K562, 9.2 µM; with COLO 205, 18 µM; in the assay listed under Homo sapiens, 27 µM. In addition, the EC50 in the assay with C3H 10T1/2 amounted to 1.17 µM. In assay [1], this molecule had a Ki of 0.0023 µM.

Consider `CCCC(=O)OCC1(CO)C/C(=C/CC(C(C)C)C(C)C)C(=O)O1` (centres undefined), for which the ED50 in assay [2] stood at 1.95 µM. In addition, the EC50 in the assay with C3H 10T1/2 came to 0.82 µM. In assay [1], this molecule gave an inhibition constant Ki of 0.019 µM.

As to `CCC/C=C1/CC(CO)(COC(=O)CC(C(C)C)C(C)C)OC1=O` (centres undefined), affinity in assay [1] was put at a Ki of 0.024 µM.

In the case of `CCCCCCCC(=O)OC[C@]1(CO)C/C(=C/CC(C(C)C)C(C)C)C(=O)O1`, affinity in assay [1] was put at a Ki of 0.0035 µM.

With `CCCCCCCC(=O)OC[C@]1(CO)C/C(=C\CC(C(C)C)C(C)C)C(=O)O1`, in assay [1], the inhibitory constant (Ki) is 0.0059 µM.

For `CCCCC/C=C1/CC(CO)(COC(=O)CC(C(C)C)C(C)C)OC1=O` (centres undefined), the ED50 in assay [2] was determined as 0.34 µM. In the assay on C3H 10T1/2, the EC50 was determined as 0.13 µM. This molecule also showed a Ki in assay [1] of 0.0073 µM.

In assay [1], `CC(=O)OCC1(CO)C/C(=C\C=C(C(C)C)C(C)C)C(=O)O1` (centres undefined) gave a Ki of 0.409 µM.

On to `CCCCCC(=O)OCC1(CO)C/C(=C\CC(C(C)C)C(C)C)C(=O)O1` (centres undefined), for which the affinity in assay [1] corresponds to a Ki of 0.011 µM.

In the case of `CCCCCCCC/C=C\CCCCCCC/C=C1/C[C@](/C=C/C(=O)OC)(CO)OC1=O`, in assay [2], the ED50 was found to be 1.07 µM. Besides, the EC50 in the assay with C3H 10T1/2 amounted to 0.33 µM. In assay [1], the affinity, expressed as Ki, was 0.011 µM.
